Measurements as given in PubChem BioAssay.
Values without a mark were called inactive. Records with an inconclusive call do not appear. The source made the active and inactive calls.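 How the source made its calls, unless noted: active means RAM network inhibition above 8.4% in each of two replicates, 3 SD over the compound average; inconclusive means above 8.4% inhibition in only one replicate; inactive means 8.4% inhibition or less in each replicate.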

Legend:
[1] = S. cerevisiae growth inhibition in permissive medium (OD615), pilot counter-assay for S. cerevisiae lifespan shortening project, permissive growth control (AID 705;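 active means growth inhibition above 25% in both replicates, a cutoff set 3 SD above the mean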); conditions: OD615, 24 h, at 10 µM, hits give high values
In short: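 Timing: 24 h exposure, 30 °C / Material: Saccharomyces cerevisiae strain carrying genetically modified DeaD replicative-lifespan system / Signal: OD at 615 nm / Compound: 10 µM single dose, 0.25% DMSO / Medium: SC raffinose/galactose permissive medium / Evaluation: reduction in yeast growth (OD615)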

[2] = S. cerevisiae growth inhibition in restrictive medium, OD615, pilot screen, restrictive growth control, yeast lifespan reduction project (AID 706;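 active means growth inhibition above a set limit, 3 SD over mean compound inhibition, in both replicates, cut at about 43% in these data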;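 further: modified DeaD lifespan yeast strain shifted to restrictive glucose medium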); conditions: OD615, 48 h, at 10 µM, hits give high values
In short: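 System: Engineered S. cerevisiae DeaD strain | Detection: OD615 | Buffer or medium: CSMM-D glucose medium | Doses: 10 µM compound, 0.25% DMSO | Timing: 4 h pre-growth plus 48 h compound exposure, 30 °C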

[3] = doxorubicin toxicity protection in MRP-1 cells – H69AR cells, CellTiter-Glo, duplicate, MRP-1 activator project, pilot screen (AID 807;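 active means viability increase at or above a cutoff of the median across tested compounds plus 3 SD, cut at about 8.5% in these data, passing the limit was not always enough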;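 further: compound pretreatment 18-22 h then 72 h combined with doxorubicin; 0% = doxorubicin alone and 100% = vehicle without doxorubicin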); conditions: H69AR viability with doxorubicin, CellTiter-Glo luminescence; at 10 µM; hits give high values
[4] = viability of HCT116 without oncogenic beta-catenin – human colon tumor cells, pilot screen (AID 823;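 active means cell viability at or below a set limit in both duplicate runs, the limit being the all-compound median minus 4 SD, cut at about 23% in these data, passing the limit was not always enough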;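 further: 0% = wells killed by 20 µM Hyamine and 100% = untreated DMSO cell wells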); conditions: HCT116 beta-catenin knockout viability, CellTiter-Glo, 60 h; at 10 µM; hits give low values
[5] = viability of PTEN-null HCT116 cells – cell-based, HCT116 clonal line, CellTiter-Glo, pilot screen (AID 824;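 active means viability at or below 27.92% in each of two runs, the all-compound median minus 4 SD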;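 further: 0% = 20 µM Hyamine control and 100% = vehicle cell control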); conditions: HCT116 PTEN-deleted viability, 60 h, at 10 µM, hits give low values
[6] = RAM signaling pathway blockade in yeast – S. cerevisiae, Pdr1DBD-CYC8 efflux-inhibited sensitized strain, primary screen (AID 1298);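 further: 0% = DMSO untreated cells without growth and 100% = 10 µM 1-NA-PP1 full growth; higher means more yeast growth rescued from 5-FOA killing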; conditions: S. cerevisiae cbk1-as DSE1-URA3 strain, 5-FOA growth OD615, 2 d; at 50 µM; hits give high values
[7] = RAM pathway blockade in budding yeast – dse1pr::URA3 reporter, 5-FOA selection, pilot screen (AID 869;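 active means inhibition over a set limit, the all-compound mean plus 3 SD, in both replicate runs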;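 further: 0% = DMSO wells with no growth and 100% = 10 µM 1-NA-PP1 with full growth; RAM network block rescues cells from 5-FOA so hits raise OD615 growth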); conditions: S. cerevisiae dse1pr::URA3 5-FOA growth, OD615, 2 d; at 10 µM; hits give high values; strain carries analog-sensitive mutant Cbk1 kinase

SMILES	growth inhibition [1] [%]	growth inhibition [2]	viability increase [3] [%]	viability [4]	viability [5] [%]	RAM network inhibition [6] [%]	inhibition [7] [%]
Cc1cc(NC(=O)CSc2cn(CCNC(=O)c3ccc(Cl)cc3)c3ccccc23)no1	-4.83	-1.28%	-0.7	61.5%	57.3	3.24	
CCCCCOC(=O)NCC(O)c1ccccc1 (stereo unspecified)	-12.5	-8.97%	-1.52	101%	95.5	5.59	2.22
COCCN1C(=O)c2oc3ccccc3c(=O)c2C1c1ccc(OC)c(OC)c1 (stereo unspecified)	-24	-16.9%	-1.75	107%	95.1	4.46	0.865
Cc1ccc2oc(=O)n(CC(=O)O)c2c1	-6.32	5.35%	-0.21	98.6%	93.7	-1.2	1.27
CCn1c(=O)cc(OCC(=O)N2CCc3ccccc32)c2ccccc21	-19	-15.4%	-3.92	96.1%	89.9	3.25	2.09
O=c1c2ccccc2nc2c3ccccc3ncn12	-15.1	-15.2%	-0.34	103%	101	6.01	
CC(=O)c1c(C)nc2ccc(Br)cc2c1C(=O)O	-10.2	8.3%	-1.9	98.2%	97.4	1.15	1.79
COc1ccc(C2C(C(C)=O)=C(O)C(=O)N2CCN(C)C)cc1OC (stereo unspecified)	-17.7	-12.3%	0.21	92.6%	96.9	1.99	
CCOC(=O)Nc1ccc(S(=O)(=O)Nn2cnnc2)cc1	-14.5	1.07%	0	89%	108	3.94	
CCOc1ccc(N(CC(=O)Nc2cccc(Cl)c2)S(=O)(=O)c2c(C)noc2C)cc1	-14.8	-4.69%	-7.01	39.2%	45.7	12.6	
O=C(CSc1oc(-c2ccco2)nc1S(=O)(=O)c1ccc(F)cc1)NCC1CCCO1 (stereo unspecified)	-6.81	0.32%	-1.31	101%	106	3.81	0.295
CCCCn1c(CNC(C)=O)nc2ccccc21	-2.36	0.94%	-1.24	98.1%	100	1.93	
Cn1cccc1Cc1nnc(SCC(=O)Nc2nccs2)n1CCc1ccccc1	19.9	62.6% (active)	-2.32	103%	85.8	2.48	1.12
COCCCNC(=O)c1cc2c(-c3ccc(Cl)cc3)nn(C)c2s1	-0.14	1.75%	-6.69	82.9%	84.5	3.67	3.08
Cc1cc2cc(CNC(=O)c3ccc(S(=O)(=O)N4CCOCC4)cc3)ccc2[nH]1	-5.21	-10.8%	0.86	99.5%	96.2	5.69	
Cc1cc(-c2nc3ncccc3o2)ccc1NC(=O)CC(C)C	-3.98	-5.53%	-0.17	108%	90	0.92	1.06
CC1CCc2nn(CC(=O)NCCC3=CCCCC3)cc2C1 (stereo unspecified)	4.45	-4.16%	-1.4	101%	94.5	0.3	0.595
CSc1ccc(CN2CCC(O)CC2)cc1	-12.7	-15.8%	-0.93	102%	100	5.11	1.4
COc1ccc(C(=O)CCC(=O)O)cc1	-6.25	0.095%	-0.14	98.1%	96.7	-2.03	2.16

SMILES	growth inhibition [1] [%]	growth inhibition [2]	viability increase [3] [%]	viability [4]	viability [5] [%]	RAM network inhibition [6] [%]	inhibition [7] [%]
COc1ccc(-c2cc(C(F)(F)F)nc(S(C)(=O)=O)n2)cc1OC	-23.4	-9.75%	-7.11	14.5% (active)	48.7	-0.26	
CCCN(CCC)C(=O)CCS(=O)(=O)c1cccc2nsnc12	-9.5	-18.6%	-1.95	96.3%	98.2	2.25	1.15
CCSC(C)CC1C/C(=N/O)c2c(CC)noc2C1 (stereo unspecified)	-0.005	-4.39%	5.22	93.6%	94.2	0.17	
CCOc1cccc(N2C(=O)CC(NCc3ccc(S(N)(=O)=O)cc3)C2=O)c1 (stereo unspecified)	-14.7	-1.03%	-1.3	101%	94.7	2.35	0.44
O=C(Cn1c(=O)oc2cc(S(=O)(=O)N3CCCC3)ccc21)NC1CCCc2ccccc21 (stereo unspecified)	-5.83	-9.71%	-0.88	97%	79.4	10.3	
Cc1ccc(Nc2ncnc3nc[nH]c23)cc1Cl	1.92	31.3%	-1.76	105%	90.8	4.7	
O=C(CSc1nc2ccccc2o1)NCc1ccc2c(c1)OCO2	-8.6	-2.3%	4.28	94.8%	83.9	2.68	
COc1ccc(OCCOC(=O)Nc2ccccc2)cc1	-13.2	-6.21%	1.53	93.4%	94.1	5.48	1.64
O=C(CSc1nc2c([nH]c3ccccc32)c(=O)n1-c1ccccc1)N1CCOCC1	-7.05	-18.6%	-6.19	93.6%	87	5.28	
Cc1cc(=O)oc2cc(OCC(O)CN3CCN(c4ccc(F)cc4)CC3)ccc12 (stereo unspecified)	-10.4	-2.92%	-0.12	74.5%	80.8	-0.18	0.85
CC(Cc1c[nH]c2ccccc12)NC(=O)C1CCCNC1=O (stereo unspecified)	-5.75	8.45%	-0.46	99.4%	103	0.66	1.27
CCCCOc1ccc(-c2nc(-c3cccnc3)no2)cc1	-3.21	4.81%	4.19	68.4%	82.9	2.29	0.07
Cc1cc(Oc2ccccc2)nc2ccc(O)cc12	-1.63	3.26%	-5.89	89.9%	80.2	-0.04	1.14
CCN(CC)C1=CC(=O)OC12CCCCC2	-13.1	0.735%	-2.99	98.5%	93.7	9.79	2.08
COc1ccc(N2CCN(S(=O)(=O)c3ccc(OC)cc3)CC2)cc1	-4.01	3.09%	-5.5	99.3%	106	3.84	0.885
CCCCN1C(=O)c2ccc(C(=O)Nc3c(N)n(CCCC)c(=O)n(C)c3=O)cc2C1=O	-9.82	-6.89%	-0.93	103%	88.2	7.06	0.865
CN1C(=O)CS(=O)c2ccc(C(=O)NCCC3=CCCCC3)cc21 (stereo unspecified)	0.135	0.3%	-2.35	81.3%	85	2.98	0.265
CCn1cc(CNC(=O)c2cc(Cl)ccc2OC)c(C)n1	-4.3	-0.555%	-0.95	91%	92.2	3.38	-0.445
